Tests used:
[1] = Toxicity in mouse xenografted with human HCT116 cells assessed as reduction in body weight at 0.5 mg/kg, ip qd for 21 days administration starting from 10 days after tumor cell implantation measured every 2 or 4 days till the end of the treatment period; assay type: organism-based; conditions: in vivo
Outline: (§1)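 Nude mice bearing HCT116 xenografts were given intraperitoneal doses on 21 consecutive days, with n = 6 per group including an untreated control group. Body weight was recorded to assess toxicity. Data are mean ± SEM, compared with the control group by Student's t test.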

HCT-116 [2] = assay: Antitumor activity against human HCT116 cells xenografted in mouse assessed as reduction in tumor growth at 0.5 mg/kg, ip qd for 21 days administration starting from 10 days after tumor cell implantation measured every 2 or 4 days till the end of the treatment period relative to control; assay type: functional; conditions: HCT-116, ip, read-out: TGI
Outline: (§2)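 HCT116 xenografts in nude mice; intraperitoneal dosing on 21 consecutive days; tumour growth inhibition (TGI) versus untreated control, with body weight recorded. n = 6 mice per group; mean ± SEM; significance by Student's t test versus control.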

HCT-116 [3] = assay: Antiproliferative activity against human HCT116 cells assessed as reduction in cell viability incubated for 72 hrs by CCK8 assay; assay type: functional, cell-based; conditions: HCT-116, 72 h
MDA-MB-435 = assay: Antiproliferative activity against human MDA-MB-435 cells assessed as reduction in cell viability incubated for 72 hrs by CCK8 assay; assay type: functional, cell-based; conditions: MDA-MB-435, 72 h
A549 = assay: Antiproliferative activity against human A549 cells assessed as reduction in cell viability incubated for 72 hrs by CCK8 assay; assay type: functional, cell-based; conditions: A549, 72 h
[4] = Aqueous solubility of compound at pH 7.4; assay type: physicochemical
HCT-116 [5] = assay: Antitumor activity against human HCT116 cells xenografted in mouse assessed as reduction in tumor growth at 16 mg/kg, ip qd for 21 days administration starting from 10 days after tumor cell implantation measured every 2 or 4 days till the end of the treatment period relative to control; assay type: functional; conditions: HCT-116, ip, read-out: TGI; outline: as §2
[6] = Toxicity in mouse xenografted with human HCT116 cells assessed as reduction in body weight at 16 mg/kg, ip qd for 21 days administration starting from 10 days after tumor cell implantation measured every 2 or 4 days till the end of the treatment period; assay type: organism-based; conditions: in vivo; outline: as §1

Row | Structure (SMILES) | Activity [1] | inhibition in vivo at 0.5 mg/kg (HCT-116 [2]) | IC50 (HCT-116 [3]) | IC50 (MDA-MB-435) | IC50 (A549) | solubility [4] | inhibition in vivo at 16 mg/kg (HCT-116 [5]) | Activity [6]
1 | CC[C@@]1(O)C(=O)OCc2c1cc1n(c2=O)Cc2cc3c(CN(C)C)c(O)ccc3nc2-1 [TOPOTECAN] | Toxic | 68.5% |  |  |  |  |  | 
2 | COc1ccc2c(c1)cc1n2CCn2c-1[n+](C)c1ccc(F)cc1c2=O |  |  | 87.2 µM | > 200 µM | > 200 µM | 850 µg/mL | 66.6% | Non-Toxic
